Laboratory results reported in ChEMBL document CHEMBL3865847, “The synthesis and biological evaluation of alkyl and benzyl naphthyridinium analogs of eupolauridine as potential antimicrobial and cytotoxic agents” (Bioorg Med Chem, 2016).
≈ marks a conversion by molar mass, not a printed value.

Legend:
[1] = Cytotoxicity against human BT549 cells assessed as cell growth inhibition after 48 hrs by neutral red dye based assay; assay type: functional; settings: BT-549, 48 h
In short: (§1)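 Cells kept in RPMI-1640 with 10% bovine serum and 60 µg/mL amikacin, 37 °C, 5% CO2. Seeded at 25,000 cells/well, left 24 h to adhere. Samples diluted in RPMI added, highest final concentration 10 µg/mL. Growth measured by neutral red uptake after 48 h exposure.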

Staphylococcus aureus [2] = experiment: Antimicrobial activity against methicillin-resistant Staphylococcus aureus; assay type: functional
In short: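 MRSA precultured 24 h, diluted 1:50 in broth, added to serially diluted samples in 96-well plates (highest final DMSO 2.5%), incubated at 37 °C. Growth measured as absorbance at 630 nm versus controls. MIC is the lowest concentration giving 80% inhibition; IC50 (50% inhibition) is read from concentration versus % growth plots.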

Candida albicans = experiment: Antimicrobial activity against Candida albicans B311; assay type: functional
In short: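 Cultured in Sabouraud dextrose broth 24 h, counted by hemocytometer, diluted to 10,000 CFU/mL. Added to serially diluted samples in 96-well plates, top final concentration 50 µg/mL (≤2.5% DMSO), incubated 37 °C. Growth by A630. MIC is the lowest concentration giving 80% inhibition against controls; IC50 from concentration versus % growth plots.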

Plasmodium falciparum = experiment: Antimalarial activity against Plasmodium falciparum D6 infected in RBC after 48 hrs by lactate dehydrogenase assay; assay type: functional; settings: D6, 48 h
In short: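 Parasites grown in A+ human erythrocytes in RPMI 1640 with 10% A+ human serum, 25 mM HEPES, 27 mM bicarbonate, 60 µg/mL amikacin, 37 °C under 90% N2/5% O2/5% CO2. Infected cells exposed 48 h in microtiter wells, highest concentration 4.8 µg/mL. Growth read by Malstat reagent (parasite LDH) with nitro blue tetrazolium reduction, absorbance 630 nm.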

[3] = Cytotoxicity against human KB cells assessed as cell growth inhibition after 48 hrs by neutral red dye based assay; assay type: functional; in short: as §1
[4] = tested on: Mycobacterium intracellulare; experiment: Antimicrobial activity against Mycobacterium intracellulare ATCC 23068; assay type: functional
In short: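 Mycobacterium grown 72 h in Middlebrook medium with OADC supplement, diluted 1:30 in broth. Incubated at 37 °C with diluted samples in 96-well plates, highest final 50 µg/mL, DMSO at most 2.5%. Absorbance at 630 nm. MIC = lowest concentration with 80% growth inhibition relative to controls; IC50 from concentration versus % growth plots.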

[5] = Cytotoxicity against human SKOV3 cells assessed as cell growth inhibition after 48 hrs by neutral red dye based assay; assay type: functional; settings: SK-OV-3, 48 h; in short: as §1
[6] = Inhibition of Candida albicans DNA topoisomerase 1 using pHOT1 as substrate after 30 mins by agarose gel electrophoresis
In short: (§2)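 Relaxation of supercoiled to relaxed DNA by TopoI measured with a commercial TopoI drug kit following kit protocol. IC50 calculated from dose-response curves of % inhibition versus concentration.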

[7] = Cytotoxicity against human SK-MEL cells assessed as cell growth inhibition after 48 hrs by neutral red dye based assay; assay type: functional; in short: as §1
DNA topoisomerase 1 = target: T1, DNA topoisomerase 1 (Homo sapiens, UniProt P11387); experiment: Inhibition of human DNA topoisomerase 1 using pHOT1 as substrate after 30 mins by agarose gel electrophoresis; in short: as §2
T1 sequence (P11387 whole entry): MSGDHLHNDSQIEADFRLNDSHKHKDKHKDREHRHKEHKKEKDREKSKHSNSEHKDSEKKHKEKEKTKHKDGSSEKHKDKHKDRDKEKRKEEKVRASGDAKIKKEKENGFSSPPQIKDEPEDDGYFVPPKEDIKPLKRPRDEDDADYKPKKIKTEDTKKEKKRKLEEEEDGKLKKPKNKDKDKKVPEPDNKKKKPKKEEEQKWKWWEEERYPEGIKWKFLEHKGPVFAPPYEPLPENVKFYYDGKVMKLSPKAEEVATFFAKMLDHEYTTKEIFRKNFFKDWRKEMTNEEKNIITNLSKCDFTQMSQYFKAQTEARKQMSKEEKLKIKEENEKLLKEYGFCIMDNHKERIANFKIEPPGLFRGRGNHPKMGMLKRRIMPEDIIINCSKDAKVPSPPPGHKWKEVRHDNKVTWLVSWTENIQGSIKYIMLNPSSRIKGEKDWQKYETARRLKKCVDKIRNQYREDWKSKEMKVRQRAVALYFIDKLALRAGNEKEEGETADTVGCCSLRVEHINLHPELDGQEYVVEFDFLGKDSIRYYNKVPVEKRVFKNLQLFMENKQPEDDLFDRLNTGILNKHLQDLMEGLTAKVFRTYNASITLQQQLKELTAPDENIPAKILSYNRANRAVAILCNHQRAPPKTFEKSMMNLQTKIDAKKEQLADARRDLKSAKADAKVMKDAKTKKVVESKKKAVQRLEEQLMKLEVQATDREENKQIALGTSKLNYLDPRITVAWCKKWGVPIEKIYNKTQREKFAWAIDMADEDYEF

[8] = Selectivity index, ratio of IC50 for human DNA topoisomerase 1 to IC50 for Candida albicans DNA topoisomerase 1
Cryptococcus neoformans = experiment: Antimicrobial activity against Cryptococcus neoformans ATCC 52657; assay type: functional
In short: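 Grown in mycophil broth 72 h, hemocytometer-counted, diluted to 200,000 CFU/mL. Exposed to diluted samples in 96-well plates, maximum final 50 µg/mL (DMSO up to 2.5%), incubated 30 °C. A630 readout. MIC is the lowest concentration inhibiting 80% of growth versus controls; IC50 read from concentration versus % growth graphs.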

[9] = Cytotoxicity against African green monkey Vero cells assessed as cell growth inhibition at 10 ug/ml after 48 hrs by neutral red dye based assay; assay type: toxicity; settings: chlorocebus sabaeus; in short: as §1
Staphylococcus aureus [10] = experiment: Antimicrobial activity against Staphylococcus aureus ATCC 6538; assay type: functional
In short: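 Staphylococcus aureus grown 24 h in Eugon broth, diluted 1:50 in broth, added to serially diluted samples in 96-well plates (highest final DMSO 2.5%), incubated at 37 °C. Growth measured at 630 nm versus controls. MIC is the lowest concentration inhibiting 80% of growth; IC50 (50% inhibition) comes from concentration versus % growth plots.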

Pseudomonas aeruginosa = experiment: Antimicrobial activity against Pseudomonas aeruginosa ATCC 15442; assay type: functional
In short: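 Pseudomonas grown 24 h in trypticase soy broth, diluted 1:50. Combined with diluted samples in 96-well plates, top final concentration 50 µg/mL (≤2.5% DMSO), 37 °C incubation. Growth read at 630 nm. MIC is the lowest tested concentration inhibiting 80% of growth versus controls; IC50 from concentration versus % growth graphs.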

[11] = Cytotoxicity against African green monkey Vero cells assessed as cell growth inhibition after 48 hrs by neutral red dye based assay; assay type: toxicity, Chlorocebus sabaeus; in short: as §1

Row | Compound | IC50 [1] | IC50 (Staphylococcus aureus [2]) | IC50 (Candida albicans) | MIC80 (Candida albicans) | IC50 (Plasmodium falciparum) | IC50 [3] | MIC80 [4] | IC50 [5] | IC50 [6] | IC50 [7] | IC50 (DNA topoisomerase 1) | Ratio IC50 [8] | IC50 (Cryptococcus neoformans) | MIC80 (Cryptococcus neoformans) | Activity [9] | IC50 (Staphylococcus aureus [10]) | IC50 (Pseudomonas aeruginosa) | IC50 at 48 h [11]
1 | COc1cc(C[n+]2ccc3ccnc4c3c2-c2ccccc2-4)cc(OC)c1.[Br-] | > 10 µg/mL | 9 µg/mL | 20 µg/mL | 25 µg/mL | 0.011 µg/mL | 7 µg/mL | 50 µg/mL | < 1.1 µg/mL | 12.5 µg/mL | 2 µg/mL | 34.5 µM | 0.83 | 0.92 µg/mL | 3.12 µg/mL | Non-Toxic | – | – | –
2 | [Br-].c1ccc(C[n+]2ccc3c4c(nc5ccccc53)-c3ccccc3-c42)cc1 | 6 µg/mL | 35 µg/mL | – | – | 0.0415 µg/mL | 2.9 µg/mL | 10 µg/mL | 1.2 µg/mL | 0.55 µg/mL | 1.8 µg/mL | 1.34 µM | 0.96 | 2.13 µg/mL | 12.5 µg/mL | Non-Toxic | 5 µg/mL | 4 µg/mL | –
3 | C[n+]1ccc2cc(-c3ccccc3)nc3c2c1-c1ccccc1-3.[I-] | 6.2 µg/mL | 20 µg/mL | 0.32 µg/mL | 0.39 µg/mL | 0.46 µg/mL | 7 µg/mL | – | < 1.1 µg/mL | 35 µg/mL | 9 µg/mL | 28.4 µM | 2.92 | 0.4 µg/mL | 0.78 µg/mL | Non-Toxic | 20 µg/mL | 25 µg/mL | –
4 | CC[n+]1ccc2ccnc3c2c1-c1ccccc1-3.[I-] | – | – | 35 µg/mL | 50 µg/mL | 0.0475 µg/mL | – | – | – | 10 µg/mL | – | 41.6 µM | 0.67 | 13.3 µg/mL | 25 µg/mL | Non-Toxic | 40 µg/mL | – | –
5 | COc1cccc2c1C(=O)c1c(O)c3c(c(O)c1C2=O)C[C@@](O)(C(=O)CO)C[C@@H]3O[C@H]1C[C@H](N)[C@H](O)[C@H](C)O1 [DOXORUBICIN] | 1.35 µg/mL (≈ 2.48 µM) | – | – | – | – | 1.59 µg/mL (≈ 2.93 µM) | – | 1.3 µg/mL (≈ 2.39 µM) | – | 1.11 µg/mL (≈ 2.04 µM) | – | – | – | – | – | – | – | > 10 µg/mL
6 | CC[n+]1ccc2c3c(nc4ccccc42)-c2ccccc2-c31.[I-] | > 10 µg/mL | – | 16.7 µg/mL | 25 µg/mL | 0.033 µg/mL | 6.8 µg/mL | – | 1.3 µg/mL | 0.7 µg/mL | – | 1.71 µM | 1 | 6 µg/mL | 12.5 µg/mL | Non-Toxic | – | 50 µg/mL | –
7 | Cc1cc2c3c(nc4ccccc42)-c2ccccc2-c3[n+]1C.[I-] | 5.4 µg/mL | 25 µg/mL | 25 µg/mL | 50 µg/mL | 0.02 µg/mL | 3.5 µg/mL | – | 4.5 µg/mL | 0.5 µg/mL | > 10 µg/mL | 1.71 µM | 0.71 | 1.83 µg/mL | 3.12 µg/mL | Non-Toxic | – | – | –
8 | C[n+]1c2c3c(nc(-c4ccccc4)cc3c3ccccc31)-c1ccccc1-2.[I-] | 7.5 µg/mL | 5 µg/mL | 0.2 µg/mL | 0.39 µg/mL | – | > 10 µg/mL | 50 µg/mL | 4.5 µg/mL | 0.375 µg/mL | 3.5 µg/mL | 1.01 µM | 0.79 | 0.23 µg/mL | 0.78 µg/mL | Non-Toxic | 4.5 µg/mL | 4 µg/mL | –
9 | Cc1ccc(C[n+]2ccc3ccnc4c3c2-c2ccccc2-4)cc1.[Br-] | – | 35 µg/mL | 3.17 µg/mL | 6.25 µg/mL | 0.0095 µg/mL | 6.8 µg/mL | 50 µg/mL | < 1.1 µg/mL | 11 µg/mL | 1.9 µg/mL | 28.3 µM | 1 | 0.33 µg/mL | 0.78 µg/mL | Non-Toxic | – | – | –
10 | [Br-].c1ccc2c(c1)-c1nccc3cc[n+](Cc4ccc5ccccc5c4)c-2c13 | > 10 µg/mL | 22 µg/mL | 0.67 µg/mL | 0.78 µg/mL | 0.0195 µg/mL | 6 µg/mL | 50 µg/mL | < 1.1 µg/mL | 21 µg/mL | < 1.1 µg/mL | 70.5 µM | 0.7 | 0.3 µg/mL | 0.39 µg/mL | Non-Toxic | 20 µg/mL | 30 µg/mL | –
11 | C[n+]1ccc2c3c(nc4ccccc42)-c2ccccc2-c31.[I-] | 7 µg/mL | 20 µg/mL | 23.3 µg/mL | 25 µg/mL | 0.033 µg/mL | 6.5 µg/mL | – | 1.3 µg/mL | 1.5 µg/mL | – | 4.54 µM | – | 2 µg/mL | 6.25 µg/mL | Non-Toxic | – | – | –
12 | NC(=O)C[n+]1ccc2ccnc3c2c1-c1ccccc1-3.[Br-] | – | – | – | – | 0.09 µg/mL | – | – | > 10 µg/mL | – | 6.5 µg/mL | – | – | 30 µg/mL | 50 µg/mL | – | – | – | > 10 µg/mL
13 | Brc1cccc(C[n+]2ccc3ccnc4c3c2-c2ccccc2-4)c1.[Br-] | 1.15 µg/mL | – | 2.5 µg/mL | 6.25 µg/mL | 0.013 µg/mL | 0.18 µg/mL | 50 µg/mL | 0.095 µg/mL | 21 µg/mL | 0.65 µg/mL | 48.4 µM | 0.95 | 0.3 µg/mL | 0.78 µg/mL | Non-Toxic | – | 40 µg/mL | –
14 | C[n+]1ccc2c3c(nc4ccccc42)-c2ccccc2-c31.Cc1ccc(S(=O)(=O)[O-])cc1 | 7.5 µg/mL | – | 35 µg/mL | – | 0.0385 µg/mL | 4.4 µg/mL | – | 1.3 µg/mL | 0.7 µg/mL | > 10 µg/mL | 1.59 µM | – | 1.93 µg/mL | 6.25 µg/mL | Non-Toxic | – | 50 µg/mL | –
